According to ChEMBL document CHEMBL4376902, “CN128: A New Orally Active Hydroxypyridinone Iron Chelator” (J Med Chem, 2020):
The source made the active and inactive calls. The calls are words filed in the database; no cut-off is given here.

Legend:
[1] = test system: Rattus norvegicus; test: Iron scavenging activity in 59Fe-ferritin-loaded rat assessed as iron mobilization level at 450 umol/kg, po dosed 1 hr after 59Fe-ferritin injection and measured 24 hrs after 59Fe-ferritin injection by gamma counting method relative to control; type: functional
Method in brief: (§1)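 Male SD rats, 300 g, fasted overnight, given about 1 μC 59Fe-ferritin i.v. under isoflurane. Chelator gavaged 1 h later, then rats housed in metabolic cages; food returned 1 h after dosing. Killed 24 h after 59Fe-ferritin. Urine, faeces, liver and gut gamma-counted. 8 rats per condition.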

[2] = Toxicity in Sprague-Dawley rat assessed as induction of mortality at 200 mg/kg, po dosed once daily for 2 months as 5 days per week schedule; type: organism-based; details: in vivo, 120 h
[3] = Toxicity in Sprague-Dawley rat assessed as induction of histopathological changes in pancreas at 25 to 116 mg/kg, po dosed daily for 4 weeks and measured after additional 4 weeks period in absence of drug; type: organism-based; details: in vivo, 672 h
[4] = Toxicity in Sprague-Dawley rat assessed as induction of histopathological changes in bone marrow at 25 to 116 mg/kg, po dosed daily for 4 weeks and measured after additional 4 weeks period in absence of drug; type: organism-based; details: in vivo, 672 h
[5] = Toxicity in Sprague-Dawley rat assessed as induction of histopathological changes in thymus at 25 to 116 mg/kg, po dosed daily for 4 weeks and measured after additional 4 weeks period in absence of drug; type: organism-based; details: in vivo, 672 h
[6] = test system: Rattus norvegicus; test: Iron scavenging activity in 59Fe-ferritin-loaded rat assessed as iron mobilization level at 150 to 450 umol/kg, po dosed 1 hr after 59Fe-ferritin injection and measured 24 hrs after 59Fe-ferritin injection by gamma counting method relative to control; type: functional, organism-based; method in brief: as §1
[7] = Drug uptake in rat bile treated with 150 umol/kg, po (R) -3,4-Dihydroxy-1-(1 -hydroxy-3-phenylpropan-2-yl)-2-methyl- pyridin-1-ium Chloride assessed as compound formation by LC/TOF/MS/MS analysis; type: ADME, organism-based; details: in vivo
Method in brief: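 Bile collected from rats after an oral dose of 150 μmol/kg. Metabolites characterised by β-glucuronidase hydrolysis and LC-TOFMS/MS. M2/M1 ratio followed over 8 h.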

[8] = Metal chelating activity assessed as iron chelation
Method in brief: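 Automated spectrophotometric titration at ca. 40 µM iron complex, 50 mm path. pH raised in 0.1-unit steps with 0.1 M KOH, 3 min equilibration per step, up to pH 12.0. Competition with metal hydrolysis species; spectra fitted over 400-700 nm using literature hydrolysis constants to give stability constants.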

[9] = Drug metabolism in rat liver microsomes assessed as glucuronidation incubated for 1 hr relative to deferiprone; type: ADME, Microsome
Method in brief: (§2)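 Compound incubated 1 h with rat or human liver microsomes, n = 4, mean ± SD. Glucuronide formed given as percentage of total chelator added. Oxidative metabolism assessed separately.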

[10] = Drug metabolism in human liver microsomes assessed as glucuronidation incubated for 1 hr relative to deferiprone; type: ADME, Microsome; method in brief: as §2
[11] = Drug metabolism in rat liver microsomes assessed as oxidative metabolism incubated for 1 hr relative to deferiprone; type: ADME, Microsome
[12] = Drug metabolism in human liver microsomes assessed as oxidative metabolism incubated for 1 hr relative to deferiprone; type: ADME, Microsome
[13] = test system: Mus musculus; test: Toxicity in mouse assessed as reduction in monocytes counts at 200 mg/kg, po dosed once daily for 2 months as 5 days per week schedule; details: in vivo, 120 h
[14] = test system: Mus musculus; test: Toxicity in mouse assessed as effect on platelet population at 200 mg/kg, po dosed once daily for 2 months as 5 days per week schedule; details: in vivo, 120 h
[15] = test system: Mus musculus; test: Toxicity in mouse assessed as reduction in neutrophils counts at 200 mg/kg, po dosed once daily for 2 months as 5 days per week schedule; details: in vivo, 120 h
[16] = test system: Mus musculus; test: Toxicity in mouse assessed as reduction in lymphocytes counts at 200 mg/kg, po dosed once daily for 2 months as 5 days per week schedule; details: in vivo, 120 h
[17] = test system: Mus musculus; test: Toxicity in mouse assessed as reduction in eosinophils counts at 200 mg/kg, po dosed once daily for 2 months as 5 days per week schedule; details: in vivo, 120 h
[18] = test system: Mus musculus; test: Toxicity in mouse assessed as increase in reticulocyte population at 200 mg/kg, po dosed once daily for 2 months as 5 days per week schedule; details: in vivo, 120 h
[19] = test system: Mus musculus; test: Toxicity in mouse assessed as reduction in erythrocyte population at 200 mg/kg, po dosed once daily for 2 months as 5 days per week schedule; details: in vivo, 120 h
[20] = test system: Mus musculus; test: Toxicity in mouse assessed as reduction in total white cell counts at 200 mg/kg, po dosed once daily for 2 months as 5 days per week schedule; details: in vivo, 120 h

**Q.** With `Cc1c(O)c(O)cc[n+]1[C@H](CO)CC(C)C.[Cl-]` as the compound, how does the Activity [1] read?
**A.** 5.8%

**Q.** With `Cc1c(O)c(=O)ccn1C` [DEFERIPRONE] as the compound, how does the Activity [1] read?
**A.** 11.8%

**Q.** What about the Activity [2] of the same compound?
**A.** Non-Toxic

**Q.** And the Activity [3]?
**A.** Non-Toxic

**Q.** And the Activity [4]?
**A.** Non-Toxic

**Q.** What about the Activity [5] of the same compound?
**A.** Non-Toxic

**Q.** Which Activity [1] does the source give for `CC[C@H](C)[C@@H](CO)[n+]1ccc(O)c(O)c1C.[Cl-]` here?
**A.** 10.8%

**Q.** Which Activity [1] does the source give for `CCc1c(O)c(O)cc[n+]1[C@H](CO)CC(C)C.[Cl-]` here?
**A.** 10.3%

**Q.** With `CCc1c(O)c(O)cc[n+]1[C@H](CO)C(C)C.[Cl-]` as the compound, how does the Activity [1] read?
**A.** 7.9%

**Q.** With `CCc1c(O)c(O)cc[n+]1[C@@H](C)CO.[Cl-]` as the compound, how does the Activity [1] read?
**A.** 16%

**Q.** With `CCc1c(O)c(O)cc[n+]1[C@H](CO)Cc1ccccc1.[Cl-]` as the compound, how does the Activity [1] read?
**A.** 13.1%

**Q.** Which results are given for `Cc1c(O)c(O)cc[n+]1[C@H](CO)C(C)C.[Cl-]`?
**A.** Activity [1]: 18.7%; Activity [6]: Dose-dependent effect

**Q.** For `Cc1c(O)c(O)cc[n+]1CCO.[Cl-]`, which Activity [1] is on record?
**A.** 4%

**Q.** Which Activity [1] does the source give for `Cc1c(O)c(O)cc[n+]1[C@@H](C)CO.[Cl-]` here?
**A.** 11.9%

**Q.** With `Cc1c(O)c(O)cc[n+]1[C@@H](CO)C(C)C.[Cl-]` as the compound, how does the Activity [1] read?
**A.** 8%

**Q.** Which Activity [1] does the source give for `CCc1c(O)c(O)cc[n+]1[C@@H](CO)CC(C)C.[Cl-]` here?
**A.** 13.6%

**Q.** With `Cc1c(O)c(O)cc[n+]1[C@@H](CO)CC(C)C.[Cl-]` as the compound, how does the Activity [1] read?
**A.** 8.2%

**Q.** For `Cc1c(O[C@@H]2O[C@H](C(=O)O)[C@@H](O)[C@H](O)[C@H]2O)c(=O)ccn1[C@@H](CO)Cc1ccccc1`, which Drug uptake [7] is on record?
**A.** Metabolite_Detected

**Q.** And the Activity [8]?
**A.** inactive

**Q.** With `CCc1c(O)c(O)cc[n+]1[C@@H](CO)Cc1ccccc1.[Cl-]` as the compound, how does the Activity [1] read?
**A.** 22.3%

**Q.** What about the Activity [6] of the same compound?
**A.** Dose-dependent effect

**Q.** For `CCc1c(O)c(O)cc[n+]1[C@H](C)CO.[Cl-]`, which Activity [1] is on record?
**A.** 10.5%

**Q.** What does the source list for `Cc1c(O)c(=O)ccn1[C@@H](CO[C@@H]1O[C@H](C(=O)O)[C@@H](O)[C@H](O)[C@H]1O)Cc1ccccc1`?
**A.** Drug uptake [7]: Metabolite_Detected; Activity [8]: Active

**Q.** Which Activity [1] does the source give for `CCc1c(O)c(O)cc[n+]1[C@@H](CO)C(C)C.[Cl-]` here?
**A.** 10.6%

**Q.** Which Activity [1] does the source give for `Cc1c(O)c(O)cc[n+]1[C@H](CO)Cc1ccccc1.[Cl-]` here?
**A.** 12.8%

**Q.** What about the Drug metabolism [9] of the same compound?
**A.** Metabolite_Detected

**Q.** And the Drug metabolism [10]?
**A.** Metabolite_Detected

**Q.** And the Drug metabolism [11]?
**A.** Metabolite_Detected

**Q.** What about the Drug metabolism [12] of the same compound?
**A.** Metabolite_Detected

**Q.** And the Activity [2]?
**A.** Non-Toxic

**Q.** What about the Activity [13] of the same compound?
**A.** Non-Toxic

**Q.** And the Activity [14]?
**A.** Non-Toxic

**Q.** What about the Activity [15] of the same compound?
**A.** Non-Toxic

**Q.** What about the Activity [16] of the same compound?
**A.** Non-Toxic

**Q.** And the Activity [17]?
**A.** Non-Toxic

**Q.** And the Activity [18]?
**A.** Non-Toxic

**Q.** What about the Activity [19] of the same compound?
**A.** Non-Toxic

**Q.** And the Activity [20]?
**A.** Non-Toxic

**Q.** For `CCc1c(O)c(O)cc[n+]1[C@H](CO)[C@@H](C)CC.[Cl-]`, which Activity [1] is on record?
**A.** 5.5%

**Q.** Which Activity [1] does the source give for `Cc1c(O)c(O)cc[n+]1[C@H](C)CO.[Cl-]` here?
**A.** 6.5%

**Q.** Which Activity [1] does the source give for `CCc1c(O)c(O)cc[n+]1CCO.[Cl-]` here?
**A.** 2.4%
